Legend:
ChTS-DHFR [1] = biological target: T1, ChTS-DHFR (Cryptosporidium hominis, UniProt A0A0S4TER9); assay: Steady-state spectroscopic enzyme inhibition assay; format: biochemical; conditions: for Potency against ChTS-DHFR relative to FMN (in words): among the 50 compounds tested
[2] = system: Cryptosporidium parasite growth; conditions: cited from earlier work
DHFR of ChTS-DHFR [3] = assay: Steady-state competition assay; format: biochemical, Cryptosporidium hominis
DHFR of ChTS-DHFR [4] = assay: DHFR single-enzyme turnover; format: biochemical, Cryptosporidium hominis; conditions: enzyme in five-fold excess of H2F
ChTS-DHFR R190G mutant = assay: Inhibition of mutant ChTS-DHFR R190G; format: biochemical, Cryptosporidium hominis; conditions: preliminary analysis
T. gondii TS-DHFR = biological target: T2, T. gondii TS-DHFR (Toxoplasma gondii, UniProt Q07422); assay: Enzyme inhibition assay, T. gondii TS-DHFR; format: biochemical
T2 sequence (Q07422 1-610): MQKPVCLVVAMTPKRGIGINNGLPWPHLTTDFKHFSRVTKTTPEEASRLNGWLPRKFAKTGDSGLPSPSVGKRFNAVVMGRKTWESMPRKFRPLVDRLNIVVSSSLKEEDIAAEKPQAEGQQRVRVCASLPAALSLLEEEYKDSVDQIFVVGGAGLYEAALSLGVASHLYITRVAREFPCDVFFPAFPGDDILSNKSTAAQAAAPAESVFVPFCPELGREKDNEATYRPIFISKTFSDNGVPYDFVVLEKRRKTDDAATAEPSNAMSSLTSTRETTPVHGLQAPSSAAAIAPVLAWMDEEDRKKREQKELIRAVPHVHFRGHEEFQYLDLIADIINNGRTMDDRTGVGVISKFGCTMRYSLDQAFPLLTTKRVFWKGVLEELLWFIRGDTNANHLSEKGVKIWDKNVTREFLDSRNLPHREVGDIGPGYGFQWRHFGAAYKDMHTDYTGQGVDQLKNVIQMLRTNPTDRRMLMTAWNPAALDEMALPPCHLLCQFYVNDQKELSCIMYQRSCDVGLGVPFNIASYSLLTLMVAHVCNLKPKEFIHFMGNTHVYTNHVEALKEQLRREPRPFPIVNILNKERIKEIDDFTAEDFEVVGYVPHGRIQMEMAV
In short: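 IC50 determined for the test compound against T. gondii TS-DHFR. Enzyme and ligand concentrations were the same as in parallel runs on C. hominis TS-DHFR, human DHFR and human TS. Values are averages of at least three independent experiments.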

ChTS-DHFR [5] = biological target: T1, ChTS-DHFR; assay: Pre-steady-state burst amplitude dose response; format: binding; conditions: substrate in slight excess over enzyme
In short: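 Pre-steady-state kinetics of the DHFR step were observed on the millisecond time scale, with H2F substrate in slight excess over ChTS-DHFR. Burst amplitude was recorded across a dose series of test compound. Amplitude versus concentration was fit to a hyperbolic curve to derive a dissociation constant (Kd).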

TS reaction of ChTS-DHFR = assay: Inhibition of the TS reaction alone; format: biochemical, Cryptosporidium hominis; conditions: 300 μM FMN

## COC1=C(N)C(=O)c2nc(-c3nc(C(=O)O)c(C)c(-c4ccc(OC)c(OC)c4O)c3N)ccc2C1=O [Streptonigrin]
ChTS-DHFR [1]
  Potency against ChTS-DHFR relative to FMN (in words): comparable potency

## COc1cccc2c1C(=O)C1=C(C2=O)C(O)C2=C(C1O)[C@@H](C[C@@H]1C[C@H](N)[C@@H](O)[C@H](C)O1)C[C@@](O)(/C(C)=N/NC(=O)c1ccccc1)C2 (stereo partly drawn) [Rubidazone]
ChTS-DHFR [1]
  IC50: > 500 µM

## Cc1cc2nc3c(=O)[nH]c(=O)nc-3n(C[C@H](O)[C@H](O)[C@H](O)CO)c2cc1C [riboflavin]
ChTS-DHFR [1]
  Potency against ChTS-DHFR relative to FMN (in words): comparable potency

## CC(=O)N1CCN(c2ccc(OCC3COC(Cn4ccnc4)(c4ccc(Cl)cc4Cl)O3)cc2)CC1 (stereo not drawn) [Ketoconazole, reference compound]
ChTS-DHFR [1]
  IC50: > 500 µM

## C[C@H]1O[C@@H](O[C@H]2[C@@H](O)C[C@H](O[C@H]3[C@@H](O)C[C@H](O[C@H]4CC[C@@]5(C)[C@H](CC[C@@H]6[C@@H]5C[C@@H](O)[C@]5(C)[C@@H](C7=CC(=O)OC7)CC[C@]65O)C4)O[C@@H]3C)O[C@@H]2C)C[C@H](O)[C@@H]1O [Digoxin, reference compound]
ChTS-DHFR [1]
  IC50: > 500 µM

## CC(=O)Oc1ccccc1C(=O)Nc1ncc([N+](=O)[O-])s1 [nitazoxanide]
[2]
  Concentration range inhibiting parasite growth: 1 to 40 µM

## Cc1cc2nc3c(=O)[nH]c(=O)nc-3n(C[C@H](O)[C@H](O)[C@H](O)COP(=O)(O)O)c2cc1C [FMN, Flavin mononucleotide]
DHFR of ChTS-DHFR [3]; 200 μM FMN
  Mode of inhibition with respect to H2folate: noncompetitive (mixed)
  Mode of inhibition with respect to NADPH: uncompetitive
DHFR of ChTS-DHFR [3]; in the presence of 200 μM FMN (no inhibitor: 2.35 ± 0.04)
  Vmax, H2F varied: 1.8 ± 0.1 µmol/min
DHFR of ChTS-DHFR [3]; in the presence of 200 μM FMN (no inhibitor: 2.37 ± 0.03)
  Vmax, NADPH varied: 1.77 ± 0.01 µmol/min
DHFR of ChTS-DHFR [4]; 500 μM FMN
  Effect on rate of chemistry, DHFR single turnover: no decrease
DHFR of ChTS-DHFR [4]
  Effect on amplitude of the single-turnover plot: dose-dependent decrease
ChTS-DHFR R190G mutant
  Inhibitory effect on R190G mutant less than that against WT ChTS-DHFR: approximately 20%
T. gondii TS-DHFR
  Inhibition of TS-DHFR from Toxoplasma gondii (in words): did not inhibit
ChTS-DHFR [5]
  Effect on DHFR burst amplitude: dose-dependent decrease
TS reaction of ChTS-DHFR
  Inhibition of the TS reaction alone: little inhibition
ChTS-DHFR [1]; enzyme concentration varied from 80 to 250 nM
  Change in IC50 on varying enzyme concentration: no resulting change

## CC(=O)N[C@@H]1[C@@H](O)[C@H](O[C@@H]2O[C@H](CO)[C@@H](O)[C@H](O)[C@H]2NC(C)=O)[C@@H](CO)O[C@H]1O [Chitodextrin]
ChTS-DHFR [1]
  IC50: > 500 µM
